# Laboratory results as given in ChEMBL document CHEMBL4251576, “Synthesis and biological evaluation of curcumin inspired imidazo[1,2-a]pyridine analogues as tubulin polymerization inhibitors” (Eur J Med Chem, 2018).
# The source made the active and inactive calls. The calls are words filed in the database; no cut-off is given here.
# Assays:
# [1] = tested on: PC-3; assay: Cell cycle arrest in human PC3 cells assessed as accumulation at G0/G1 phase at 2 uM after 24 hrs by propidium iodide staining-based flow cytometric method (reference value: 58.41%); type: functional
# [2] = tested on: HGC-27; assay: Cytotoxicity against human HGC27 cells assessed as inhibition of cell viability after 48 hrs by MTT assay; type: functional, cell-based; details: HGC-27, 48 h
# Procedure, shortened: (§1)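 Cells were seeded at 2.5‒5 x 10^3 per well in DMEM or RPMI with 10% FBS and grown 24 h at 37 °C under CO2. Compounds diluted in medium were added alongside vehicle control for 48 h. MTT (0.5 mg/mL) was added for 4 h, formazan dissolved in DMSO and absorbance read at 570 nm. IC50 is the concentration giving 50% loss of viability; mean ± SD of three experiments, each in triplicate.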
# [3] = tested on: PC-3; assay: Potency index, ratio of curcumin IC50 to test compound IC50 for human PC3 cells; type: functional
# [4] = species: Sus scrofa; assay: (§2) Inhibition of tubulin polymerization in porcine brain at 10 uM after 60 mins by fluorescence assay
# Procedure, shortened: (§3)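 Cell-free kit assay using porcine brain tubulin (2 mg/mL) in 80 mM PIPES pH 6.9 with 2.0 mM MgCl2, 0.5 mM EGTA, 1.0 mM GTP and glycerol; compound at 10 µM final, nocodazole as positive control. Polymerization tracked over time as fluorescence of a reporter incorporated into microtubules (ex 360 nm, em 440 nm), with inhibition relative to control.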
# [5] = as §2; set-up: species or system Sus scrofa; procedure, shortened: as §3
# [6] = tested on: PC-3; assay: Induction of apoptosis in human PC3 cells assessed as apoptotic body formation at 1 uM after 48 hrs by acridine orange/ethidium bromide staining-based fluorescence inverted microscopic method; type: functional, cell-based
# Procedure, shortened: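 PC-3 cells (25000/well) grown 24 h, then exposed 48 h to 0.5, 1 or 2 µM with DMSO control. After PBS wash, stained with acridine orange and ethidium bromide (10 µg/mL each) and imaged at once by fluorescence inverted microscopy (ex 488 nm, em 530 nm, 200x).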
# [7] = tested on: PC-3; assay: Induction of apoptosis in human PC3 cells assessed as nuclei condensation at 1 to 2 uM after 48 hrs by DAPI staining-based fluorescence microscopic method; type: functional, cell-based
# Procedure, shortened: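 PC-3 cells (25000/well) adhered overnight, then treated 48 h at 1 or 2 µM. After PBS wash, fixed 20 min in 4% neutral buffered formalin, permeabilized 5 min with 0.2% Triton X, and stained 10 min at room temperature with DAPI (1 µg/mL). Nuclei viewed by fluorescence microscopy (ex 350 nm, em 460 nm, 200x).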
# [8] = tested on: PC-3; assay: Cell cycle arrest in human PC3 cells assessed as accumulation at G2/M phase at 1 uM after 24 hrs by propidium iodide staining-based flow cytometric method (reference value: 33.13%); type: functional
# [9] = tested on: HeLa; assay: Cytotoxicity against human HeLa cells assessed as inhibition of cell viability after 48 hrs by MTT assay; type: functional, cell-based; procedure, shortened: as §1
# [10] = tested on: DU-145; assay: Cytotoxicity against human DU145 cells assessed as inhibition of cell viability after 48 hrs by MTT assay; type: functional, cell-based; details: DU-145, 48 h; procedure, shortened: as §1
# [11] = tested on: PC-3; assay: Cell cycle arrest in human PC3 cells assessed as accumulation at S phase at 2 uM after 24 hrs by propidium iodide staining-based flow cytometric method (reference value: 8.08%); type: functional
# [12] = Selectivity index, ratio of IC50 for human RWPE1 cells to IC50 for human PC3 cells; type: toxicity; details: RWPE1 cells versus PC3 cells, read-out: Ratio IC50
structure (smiles),measurement,setting,value
COc1cc(OC)c(/C=C/C(=O)/C=C/c2nc3ccccn3c2-c2ccc(F)c(F)c2)c(OC)c1,Activity,[1],32.66%
same,IC50,[2],2210 nM
same,Ratio IC50,[3],8.9
same,inhibition,[4],Dose-dependent effect
same,IC50,[5],8440 nM
same,Activity,[6],Active
same,Activity,[7],Active
same,Activity,[8],44.65%
same,IC50,[9],2530 nM
same,IC50,[10],2970 nM
same,Activity,[11],0.76%
same,selectivity ratio,[12],2
